The structures appear in SMILES notation.

The test system of assay [1] is Radical scavenging activity. Briefly: Antioxidant activity assessed as DPPH free radical scavenging activity at 100 uM after 1 hr. The class given is functional. The gist of the method: (§1)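 Test compound at various concentrations added to 60 µM methanolic DPPH. Held 1 h at room temperature, then absorbance read at 517 nm; trolox used as reference standard. Values from three experiments.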
On the technique in general: DPPH is a stable violet radical that fades when it is reduced.

The nature of assay [2]: Antioxidant activity assessed as ABTS free radical scavenging activity at 100 uM after 12 hrs. The format is functional. An outline of the steps:
(§2)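 ABTS radical cation made by mixing 7 mM ABTS stock with 2.45 mM potassium persulfate, left 12 h in dark. Ethanolic compound solution added to ABTS solution, absorbance at 734 nm read after mixing up to 6 min. Reported as % ABTS radical scavenged; triplicate.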

Assay [3] concerns Radical scavenging activity. Briefly: Antioxidant activity assessed as DPPH free radical scavenging activity after 1 hr. The format is functional. The gist of the method: as §1
Assay [4] in a line: Antioxidant activity assessed as ABTS free radical scavenging activity after 12 hrs. The class given is functional. An outline of the steps:
as §2

The next assay concerns Plasmodium falciparum. As to the kind of experiment: Antimalarial activity against Plasmodium falciparum infected in human O+ erythrocytes after 48 hrs by HRP2-ELISA method. The class given is functional, organism-based. Background: In an ELISA, binding on a coated surface is turned into a signal by an enzyme label.

For the molecule `Cc1c(C)c2c(c(C)c1O)CCC(C)(C(=O)O)O2` (stereo not drawn) [TROLOX], the inhibition (usually the change of the read-out against control, counted positive when it falls) in assay [1] is 99.5%; in assay [2], 99.1%. In addition, the IC50 – broadly, the concentration that inhibits the measured activity by half – came to 15.7 µM in assay [3] and 16.2 µM in assay [4].

Turning to `COc1ccc(OC)c(C=C2C(=O)OC(C)(C)OC2=O)c1`, the IC50 with Plasmodium falciparum came to 33.2 µM. For the same molecule, the figures for the inhibition in assay [1] and in assay [2] were 12.2% and 13.8%, respectively.

In the assay on Plasmodium falciparum, `CC1(C)OC(=O)C(=C/C=C/c2ccccc2)C(=O)O1` came in with an IC50 of 24.3 µM. The inhibition in assay [1] was 53.1%; in assay [2] it was 20.2%.

`CC1(C)OC(=O)C(=Cc2ccc3ccccc3c2)C(=O)O1` had an IC50 in the assay with Plasmodium falciparum of 14.3 µM. Also, the inhibition amounted to 20.6% in assay [1] and 17% in assay [2].

For the molecule `CC1(C)OC(=O)C(=Cc2c3ccccc3cc3ccccc23)C(=O)O1`, the IC50 with Plasmodium falciparum was greater than 100 µM. In addition, the inhibition was determined as 8.76% in assay [1] and 10.7% in assay [2].

In the assay on Plasmodium falciparum, `COc1ccc(C=C2C(=O)OC(C)(C)OC2=O)cc1OCc1ccccc1` gave an IC50 of 36.1 µM.

In the assay on Plasmodium falciparum, `COc1cc(OC)c(OC)cc1C=C1C(=O)OC(C)(C)OC1=O` yielded an IC50 of 33.9 µM. Besides, the results for the inhibition in assay [1] and in assay [2] were 6.23% and 9.86%, respectively.

In the assay on Plasmodium falciparum, `COc1ccc2ccccc2c1C=C1C(=O)OC(C)(C)OC1=O` gave an IC50 of 31.8 µM. Moreover, the inhibition in assay [1] is 9.48%; in assay [2], 4.73%.

In the case of `COc1ccc(C=C2C(=O)OC(C)(C)OC2=O)cc1O`, the IC50 in the assay on Plasmodium falciparum worked out at 12.4 µM; in assay [3], 80 µM; in assay [4], 72.2 µM. Further, the inhibition in assay [1] was determined as 40.2%; in assay [2] it was 52.8%.

As to `CN(C)c1ccc(C=C2C(=O)OC(C)(C)OC2=O)cc1`, it took 35.2 µM to reach half-maximal inhibition in the assay with Plasmodium falciparum (IC50). Moreover, the inhibition in assay [1] is 10.3%; in assay [2] it was 13.9%.

In the assay on Plasmodium falciparum, `COc1ccc(C=C2C(=O)OC(C)(C)OC2=O)c(OC)c1OC` came in with an IC50 of 34.7 µM. The inhibition in assay [1] worked out at 5.72%; in assay [2], 13%.

In the assay with Plasmodium falciparum, `CC1(C)OC(=O)C(=Cc2ccc(O)cc2)C(=O)O1` came in with an IC50 of 34.6 µM. For the same molecule, the results for the inhibition in assay [1] and in assay [2] were 5.12% and 14.4%, respectively.

With `C[C@@H]1CC[C@H]2[C@@H](C)C(=O)O[C@@H]3O[C@@]4(C)CC[C@@H]1[C@]32OO4` [ARTEMISININ], in the assay with Plasmodium falciparum, 0.0028 µM corresponded to half-maximal inhibition (IC50).

With `CC1(C)OC(=O)C(=Cc2cccc3ccccc23)C(=O)O1`, in the assay on Plasmodium falciparum, 16.1 µM corresponded to half-maximal inhibition (IC50). The inhibition turned out to be 8.88% in assay [1] and 7.55% in assay [2].

For `CC1(C)OC(=O)C(=Cc2ccccc2[N+](=O)[O-])C(=O)O1`, the IC50 with Plasmodium falciparum turned out to be 39.6 µM. The inhibition in assay [1] was determined as 6.41%; in assay [2], 1.3%.

`CC1(C)OC(=O)C(=Cc2cccs2)C(=O)O1` returned an IC50 in the assay with Plasmodium falciparum greater than 100 µM. Also, the inhibition in assay [1] was determined as 6.32%; in assay [2] it was 3.77%.

In the case of `CC1(C)OC(=O)C2(OC2c2ccccc2)C(=O)O1` (stereo not drawn), in the assay on Plasmodium falciparum, the IC50 is greater than 100 µM.

In the assay with Plasmodium falciparum, `CC1(C)OC(=O)C(=Cc2ccccc2)C(=O)O1` showed an IC50 of 37.8 µM.

In the case of `O=C1CCCC(=O)C1=Cc1ccccc1`, the IC50 in the assay with Plasmodium falciparum was greater than 100 µM.

As to `COc1cc(C=C2C(=O)OC(C)(C)OC2=O)ccc1OCc1ccccc1`, 37.2 µM corresponded to half-maximal inhibition in the assay with Plasmodium falciparum (IC50). The inhibition is 10.7% in assay [1] and 3.62% in assay [2].

Take `O=C1O[C@H]([C@@H](O)CO)C(O)=C1O` [ASCORBIC ACID]: the inhibition in assay [1] is 99.4%; in assay [2], 98%. Moreover, the half-inhibitory concentration (IC50) is 22.4 µM in assay [3] and 25.5 µM in assay [4].

`CCOc1cc(C=C2C(=O)OC(C)(C)OC2=O)ccc1O`: the IC50 is 15.5 µM in the assay with Plasmodium falciparum, 39.1 µM in assay [3] and 30.7 µM in assay [4]. Further, the inhibition came out at 66.2% in assay [1] and 95.6% in assay [2].

`CC1(C)OC(=O)C(=Cc2ccc3c(c2)OCO3)C(=O)O1`: the IC50 with Plasmodium falciparum worked out at 28.1 µM. The inhibition in assay [1] amounted to 8.2%; in assay [2], 8.25%.

Regarding `COc1cc(C=C2C(=O)OC(C)(C)OC2=O)ccc1O`, the IC50 in the assay on Plasmodium falciparum is 9.68 µM; in assay [3], 24 µM; in assay [4], 30.5 µM. For the same molecule, the figures for the inhibition in assay [1] and in assay [2] were 76% and 92.6%, respectively.

With `COc1cc(C=C2C(=O)OC(C)(C)OC2=O)cc(OC)c1OC`, the IC50 in the assay on Plasmodium falciparum came out at 20.2 µM. Besides, the inhibition in assay [1] turned out to be 3.24%; in assay [2], 5.33%.

For `CC1(C)OC(=O)C(=Cc2c[nH]c3ccccc23)C(=O)O1`, half-maximal inhibition in the assay with Plasmodium falciparum (IC50) required 41.7 µM. Also, the inhibition turned out to be 1.79% in assay [1] and 3.12% in assay [2].

In the assay with Plasmodium falciparum, `CC1(C)OC(=O)C2(OC2c2ccccc2[N+](=O)[O-])C(=O)O1` (stereo not drawn) gave an IC50 greater than 100 µM.

Turning to `COc1ccc(C=C2C(=O)OC(C)(C)OC2=O)cc1`, the half-maximal inhibitory concentration (IC50) in the assay on Plasmodium falciparum came to 36.4 µM. For the same molecule, the results for the inhibition in assay [1] and in assay [2] were 5.81% and 9.26%, respectively.

In the case of `COc1ccc(C=C2C(=O)OC(C)(C)OC2=O)cc1OC`, in the assay on Plasmodium falciparum, half-maximal inhibition (IC50) was put at 26.1 µM. Also, the inhibition in assay [1] was determined as 4.74%; in assay [2], 6.84%.

These data come from ChEMBL document CHEMBL1212850, “Synthesis and biological evaluation of arylidene analogues of Meldrum's acid as a new class of antimalarial and antioxidant agents” (Bioorg Med Chem, 2010).
